The structures appear in SMILES notation. The source made the active and inactive calls. The calls are words filed in the database; no cut-off is given here.

In test [1] the test system is Mus musculus. The test is described as follows: Average days survived for treated / average days survived for control at 25 (mg/kg); 17.6/9.5. Type of test: functional.
The test system of test [2] is Mus musculus. The test is described as follows: Anti tumor activity in mice bearing lymphocytic leukemia P-388 at 25 mg/kg. In kind it is functional. Put shortly: (§1)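 Male BDF1 mice (20–23 g) were inoculated ip with 1 × 10⁶ P-388 leukemia cells on day 0. Compound was given ip once daily on days 1–14 in 0.05% Tween 80 vehicle, with a vehicle control group and 5-fluorouracil as positive control. Activity was scored as % T/C, average days survived treated/control, with >125% taken as significant.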

Test [3] concerns Mus musculus. The test is described as follows: Antitumor activity in CF1 mice bearing Ehrlich ascites carcinoma measured as percentage inhibition at 5 mg/kg. In kind it is functional. Put shortly: (§2)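 Ehrlich ascites model in male CF1 mice (22–25 g): 2 × 10⁶ cells ip on day 0, ip dosing days 1–8, kill on day 9. Percent inhibition = 100 − [(treated volume × treated ascrit)/(control volume × control ascrit)]. Greater than 80% was taken as significant. Vehicle was 0.05% Tween 80, alone or with 5% absolute EtOH. 6-Mercaptopurine was the positive control.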

For test [4], the system named is Mus musculus. The test is described as follows: Antitumor activity in CF1 mice bearing Ehrlich ascites carcinoma measured as ascites volume at 0.5 mg/kg. In kind it is functional. In a few lines: (§3)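 Ehrlich ascites cells (2 × 10⁶) were implanted ip in male CF1 mice (22–25 g) on day 0. Dosing was ip on days 1–8 in 0.05% Tween 80 or 5% EtOH/0.05% Tween 80, with vehicle controls. Mice were killed on day 9, and ascites fluid volume per mouse was measured.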

Test [5] relates to Mus musculus. The test is described as follows: Antitumor activity in CF1 mice bearing Ehrlich ascites carcinoma measured as percentage inhibition at 0.5 mg/kg; IA= inactive. In kind it is functional, organism-based. Also on record: dose 0.5 mg/kg. Put shortly: (§4)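 In the Ehrlich ascites model, male CF1 mice (22–25 g) received 2 × 10⁶ cells ip on day 0 and compound ip on days 1–8, with a vehicle of 0.05% Tween 80 ± 5% EtOH. Ascites volume and ascrit were taken on day 9. % inhibition = 100 − [(vol × ascrit, treated)/(vol × ascrit, control)], with >80% taken as significant.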

For test [6], the system named is Mus musculus. The test is described as follows: Antitumor activity in CF1 mice bearing Ehrlich ascites carcinoma measured as percentage inhibition at 1 mg/kg. In kind it is functional. Put shortly:
as §4

For test [7], the system named is Mus musculus. The test is described as follows: Antitumor activity in CF1 mice bearing Ehrlich ascites carcinoma measured as survivors on day 9 at 1 mg/kg; 6/6. In kind it is functional.
The subject of test [8] is Mus musculus. The test is described as follows: Antitumor activity in CF1 mice bearing Ehrlich ascites carcinoma measured as ascites volume at 1 mg/kg. Type of test: functional. Put shortly:
as §3

Test [9] relates to Mus musculus. The test is described as follows: Antitumor activity in CF1 mice bearing Ehrlich ascites carcinoma measured as ascites volume at 5 mg/kg. In kind it is functional. In a few lines:
(§5)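 Male CF1 mice (22–25 g) received 2 × 10⁶ Ehrlich carcinoma cells ip on day 0. Dosing was ip daily on days 1–8, with sacrifice on day 9. Ascites fluid volume per mouse and ascrit (packed cell volume) were measured for each group. Vehicle was 0.05% Tween 80, or 5% absolute EtOH in 0.05% Tween 80, used for both compound and control. 6-Mercaptopurine was the positive control.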

Test [10] deals with Mus musculus. The test is described as follows: Average days survived for treated / average days survived for control at 0.5 (mg/kg); 10.5/9.2. Type of test: functional.
Test [11] relates to Mus musculus. The test is described as follows: Average days survived for treated / average days survived for control at 1 (mg/kg); 13.3/9.2. Type of test: functional.
Test [12] concerns Mus musculus. The test is described as follows: Average days survived for treated / average days survived for control at 2 (mg/kg); 12.6/9.2. In kind it is functional.
For test [13], the system named is Mus musculus. The test is described as follows: Average days survived for treated / average days survived for control at 3 (mg/kg); 10.2/9.2. Type of test: functional.
Test [14] has as its system Mus musculus. The test is described as follows: Average days survived for treated / average days survived for control at 5 (mg/kg); 11/9.2. Type of test: functional.
The subject of test [15] is Mus musculus. The test is described as follows: Antitumor activity in CF1 mice bearing Ehrlich ascites carcinoma measured as survivors on day 9 at 5 mg/kg; 6/6. In kind it is functional.
Test [16] relates to Mus musculus. The test is described as follows: Antitumor activity in CF1 mice bearing Ehrlich ascites carcinoma measured as percent ascrit packed cell volume at 1 mg/kg. In kind it is functional. Put shortly:
(§6)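 CF1 male mice (22–25 g) were inoculated ip with 2 × 10⁶ Ehrlich cells on day 0 and treated ip on days 1–8 in 0.05% Tween 80 or 5% EtOH/0.05% Tween 80 vehicle. On day 9 the mice were sacrificed, and the ascrit (packed cell volume) of the ascites fluid was determined.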

Test [17] has as its system Mus musculus. The test is described as follows: Antitumor activity in CF1 mice bearing Ehrlich ascites carcinoma measured as percent ascrit packed cell volume at 5 mg/kg. Type of test: functional. In a few lines:
as §5

The test system of test [18] is Mus musculus. The test is described as follows: Antitumor activity in CF1 mice bearing Ehrlich ascites carcinoma measured as percent ascrit packed cell volume at 0.5 mg/kg. Type of test: functional. Put shortly:
as §6

In test [19] the test system is Mus musculus. The test is described as follows: Anti tumor activity in mice bearing lymphocytic leukemia P-388 at 0.5 mg/kg. Type of test: functional. Put shortly:
as §1

Test [20] relates to Mus musculus. The test is described as follows: Anti tumor activity in mice bearing lymphocytic leukemia P-388 at 1 mg/kg. In kind it is functional. In a few lines: as §1
For test [21], the system named is Mus musculus. The test is described as follows: Anti tumor activity in mice bearing lymphocytic leukemia P-388 at 2 mg/kg. In kind it is functional. Put shortly: as §1
For test [22], the system named is Mus musculus. The test is described as follows: Anti tumor activity in mice bearing lymphocytic leukemia P-388 at 3 mg/kg. Type of test: functional. In a few lines:
as §1

The subject of test [23] is Mus musculus. The test is described as follows: Anti tumor activity in mice bearing lymphocytic leukemia P-388 at 5 mg/kg. Type of test: functional. In a few lines: as §1
The test system of test [24] is Mus musculus. The test is described as follows: Anti tumor activity in mice bearing lymphocytic leukemia P-388 at 10 mg/kg; Toxic. Type of test: functional, organism-based. Further details: dose 10 mg/kg. Put shortly:
as §1

For test [25], the system named is Mus musculus. The test is described as follows: Antitumor activity in CF1 mice bearing Ehrlich ascites carcinoma measured as survivors on day 9 at 0.5 mg/kg; 5/6. Type of test: functional.
Test [26] concerns Mus musculus. The test is described as follows: Antitumor activity in CF1 mice bearing Ehrlich ascites carcinoma measured as percentage inhibition at 3 mg/kg; IA=inactive. In kind it is functional, organism-based. Also on record: dose 3 mg/kg. In a few lines: as §4
Test [27] has as its system Mus musculus. The test is described as follows: Antitumor activity in CF1 mice bearing Ehrlich ascites carcinoma measured as percentage inhibition at 8 mg/kg. Type of test: functional. Put shortly:
as §2

Test [28] concerns Mus musculus. The test is described as follows: Antitumor activity in CF1 mice bearing Ehrlich ascites carcinoma measured as survivors on day 9 at 3 mg/kg; 6/6. Type of test: functional.
Test [29] has as its system Mus musculus. The test is described as follows: Antitumor activity in CF1 mice bearing Ehrlich ascites carcinoma measured as ascites volume at 3 mg/kg. In kind it is functional. Put shortly: as §5
Test [30] has as its system Mus musculus. The test is described as follows: Antitumor activity in CF1 mice bearing Ehrlich ascites carcinoma measured as ascites volume at 8 mg/kg. Type of test: functional. In a few lines: as §5
In test [31] the test system is Mus musculus. The test is described as follows: Average days survived for treated / average days survived for control at 1 (mg/kg); 10/9.2. In kind it is functional.
The test system of test [32] is Mus musculus. The test is described as follows: Antitumor activity in CF1 mice bearing Ehrlich ascites carcinoma measured as survivors on day 9 at 5 mg/kg; 5/5. In kind it is functional.
For test [33], the system named is Mus musculus. The test is described as follows: Antitumor activity in CF1 mice bearing Ehrlich ascites carcinoma measured as survivors on day 9 at 8 mg/kg; 5/6. Type of test: functional.
Test [34] relates to Mus musculus. The test is described as follows: Antitumor activity in CF1 mice bearing Ehrlich ascites carcinoma measured as percent ascrit packed cell volume at 3 mg/kg. In kind it is functional. Put shortly:
as §6

The test system of test [35] is Mus musculus. The test is described as follows: Antitumor activity in CF1 mice bearing Ehrlich ascites carcinoma measured as percent ascrit packed cell volume at 8 mg/kg. Type of test: functional. Put shortly:
as §5

Test [36] has as its system Mus musculus. The test is described as follows: Antitumor activity in CF1 mice bearing Ehrlich ascites carcinoma measured as percentage inhibition at 50 mg/kg. Type of test: functional. In a few lines: as §2
For test [37], the system named is Mus musculus. The test is described as follows: Antitumor activity in 18 CF1 mice bearing Ehrlich ascites carcinoma measured as survivors on day 9 at 50 mg/kg; 16/18. Type of test: functional.
Test [38] concerns Mus musculus. The test is described as follows: Antitumor activity in CF1 mice bearing Ehrlich ascites carcinoma measured as ascites volume at 50 mg/kg. Type of test: functional. In a few lines: as §5
The test system of test [39] is Mus musculus. The test is described as follows: Antitumor activity in CF1 mice bearing Ehrlich ascites carcinoma measured as percent ascrit packed cell volume at 50 mg/kg. Type of test: functional. Put shortly: as §5

In the case of `O=c1[nH]cc(F)c(=O)[nH]1` [FLUOROURACIL], the “Average survival (days)” value with Mus musculus [1] was 17.6. In addition, the T/C with Mus musculus [2] worked out at 186%.
Compound `O=C1C(N2CC2)=C(Cl)C(=O)c2n[nH]cc21` displayed an inhibition in vivo at 5 mg/kg in the test with Mus musculus [3] of 92.5%. The ascites volume with Mus musculus [4] came to 0.38 ml mouse-1; with Mus musculus [8], 0.32 ml mouse-1; with Mus musculus [9], 0.15 ml mouse-1. Further, the inhibition result with Mus musculus [5] was “inactive”. The same compound came in with an inhibition in vivo at 1 mg/kg with Mus musculus [6] of 95%. Besides, the Survivors was determined as 6 in the test with Mus musculus [7], 6 in the test on Mus musculus [15] and 5 in the test on Mus musculus [25]. Also, the “Average survival (days)” value with Mus musculus [10] came out at 10.5; with Mus musculus [11] it was 13.3; in the test with Mus musculus [12] it was 12.6; with Mus musculus [13] it was 10.2; with Mus musculus [14], 11. Also, the packed cell volume in the test on Mus musculus [16] came to 5.8%; in the test with Mus musculus [17] it was 49.4%; with Mus musculus [18], 44%. Also, the T/C is 114% in the test with Mus musculus [19]; 145% with Mus musculus [20]; 137% in the test on Mus musculus [21]; 111% in the test on Mus musculus [22]; 120% in the test on Mus musculus [23]; “Toxic” with Mus musculus [24].
As for `CC(=O)NC1=C(N2CC2)C(=O)c2c(cnn2C)C1=O`, in the test on Mus musculus [26], the inhibition entry was “inactive”. Further, 5 mg/kg produced 78.3% inhibition in vivo in the test on Mus musculus [3]. For the same compound, testing at 8 mg/kg in the test on Mus musculus [27] gave an inhibition in vivo of 25.8%. The Survivors is 6 in the test with Mus musculus [28], 5 in the test on Mus musculus [32] and 5 in the test on Mus musculus [33]. Moreover, the ascites volume was determined as 3.2 ml mouse-1 in the test on Mus musculus [29], 0.9 ml mouse-1 with Mus musculus [9] and 1.2 ml mouse-1 in the test with Mus musculus [30]. In addition, in the test on Mus musculus [31], the “Average survival (days)” value turned out to be 10. For the same compound, the packed cell volume in the test with Mus musculus [34] worked out at 41.4%; with Mus musculus [17], 37.4%; in the test with Mus musculus [35], 38.6%. Further, in the test on Mus musculus [20], the T/C is on record as 109%.
For the compound `Sc1ncnc2nc[nH]c12` [MERCAPTOPURINE ANHYDROUS], at 50 mg/kg the inhibition in vivo in the test on Mus musculus [36] was 96.3%. The Survivors in the test on Mus musculus [37] is recorded as 16. The ascites volume with Mus musculus [38] turned out to be 0.2 ml mouse-1. Moreover, the packed cell volume in the test on Mus musculus [39] is 10.5%.
